The values below come from ChEMBL document CHEMBL2311392, “Differential interactions of rifabutin with human and bacterial membranes: implication for its therapeutic and toxic effects” (J Med Chem, 2013).

Data set [1] relates to Lipid bilayer. As to the kind of experiment: Binding affinity to DPH-PA probe-labeled DMPG liposomes assessed as main phase transition temperature at 30 uM by steady-state fluorescence anisotrope (reference value: 23.9 +/- 0.3 degC). To be noted: Microsome.
Data set [2] concerns Lipid bilayer. Kind of data set: Binding affinity to DPH probe-labeled DMPG liposomes assessed as main phase transition temperature at 30 uM by steady-state fluorescence anisotrope (reference value: 24.1 +/- 0.5 degC).
A short description of data set [3]: Drug localization in DPH probe-labeled DMPG liposomes at 37 +/- 0.1 degC by fluorescence quenching. The class given is physicochemical. Put shortly:
(§1)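 LUVs (100 nm extrusion) of DMPC or DMPG at 500 μM total lipid in HEPES 0.01 M, I = 0.1 M (NaCl), pH 7.4, labelled with DPH or DPH-PA (probe:lipid 1:300). Drug (0–27 μM) incubated 30 min at 37.0 °C in the dark. Steady-state intensity (ex 357/360, em 427/430 nm) and lifetime read, corrected for quencher absorbance. Membrane drug concentration taken from Kp. Stern–Volmer constants obtained at 37.0 and 42.0 °C.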

Data set [4] deals with Lipid bilayer. As to the kind of experiment: Binding affinity to DPH probe-labeled DMPG liposomes assessed as binding constant by fluorescence quenching assay. Put shortly: as §1
Data set [5] in a line: Drug localization in DPH-PA probe-labeled DMPC liposomes at 37 +/- 0.1 degC by fluorescence quenching. Format: physicochemical. In outline:
as §1

Data set [6] can be described thus: Drug localization in DPH-PA probe-labeled DMPG liposomes at 37 +/- 0.1 degC by fluorescence quenching. The class given is physicochemical. Put shortly:
as §1

Data set [7] in a line: Drug localization in DPH probe-labeled DMPC liposomes at 42 +/- 0.1 degC by fluorescence quenching. The class given is physicochemical. Put shortly:
as §1

The test system of data set [8] is Lipid bilayer. As to the kind of experiment: Binding affinity to DPH-PA probe-labeled DMPG liposomes assessed as binding constant by fluorescence quenching assay. In outline: as §1
Data set [9] is described as follows: Drug localization in DPH probe-labeled DMPG liposomes at 42 +/- 0.1 degC by fluorescence quenching. Format: physicochemical. In outline:
as §1

In data set [10] the test system is Lipid bilayer. Kind of data set: Binding affinity to DPH-PA probe-labeled DMPC liposomes assessed as main phase transition temperature at 30 uM by steady-state fluorescence anisotrope (reference value: 24.6 +/- 0.3 degC). To be noted: Microsome.
Data set [11] is described as follows: Drug localization in DPH-PA probe-labeled DMPC liposomes at 42 +/- 0.1 degC by fluorescence quenching. The class given is physicochemical. Put shortly:
as §1

Data set [12] is described as follows: Drug localization in DPH probe-labeled DMPC liposomes at 37 +/- 0.1 degC by fluorescence quenching. Format: physicochemical. Put shortly:
as §1

Data set [13] deals with Lipid bilayer. Kind of data set: Binding affinity to DPH-PA probe-labeled DMPC liposomes assessed as binding constant by fluorescence quenching assay. Put shortly:
as §1

Data set [14] is described as follows: Drug localization in DPH-PA probe-labeled DMPG liposomes at 42 +/- 0.1 degC by fluorescence quenching. The class given is physicochemical. Put shortly: as §1
The subject of data set [15] is Lipid bilayer. Kind of data set: Binding affinity to DPH probe-labeled DMPC liposomes assessed as binding constant by fluorescence quenching assay. Put shortly:
as §1

Data set [16] deals with Lipid bilayer. As to the kind of experiment: Binding affinity to DPH probe-labeled DMPC liposomes assessed as main phase transition temperature at 30 uM by steady-state fluorescence anisotrope (reference value: 24.4 +/- 0.2 degC).

Consider `CO[C@H]1/C=C/O[C@@]2(C)Oc3c(C)c(O)c4c(c3C2=O)C2=NC3(CCN(CC(C)C)CC3)NC2=C(NC(=O)/C(C)=C\C=C\[C@H](C)[C@H](O)[C@@H](C)[C@@H](O)[C@@H](C)[C@H](OC(C)=O)[C@@H]1C)C4=O` [RIFABUTIN], for which the Tm was 24.2 °C in data set [1], 24.4 °C in data set [2], 24.5 °C in data set [10] and 24.5 °C in data set [16]. Moreover, the KSV in data set [3] turned out to be 167 M⁻¹; in data set [5], 165 M⁻¹; in [6], 181 M⁻¹; in data set [7], 156 M⁻¹; in data set [9], 132 M⁻¹; in [11], 76 M⁻¹. For the same molecule, the KSV in data set [12] is 216 M⁻¹; in data set [14], 121 M⁻¹. Besides, the Kq in data set [4] was 1.9e+10 M⁻¹ s⁻¹; in [8] it was 2.6e+10 M⁻¹ s⁻¹; in [13], 2.9e+10 M⁻¹ s⁻¹; in data set [15] it was 2.7e+10 M⁻¹ s⁻¹.
